Measured values published in ChEMBL document CHEMBL2407003, “Effects of (-)-epicatechin and derivatives on nitric oxide mediated induction of mitochondrial proteins” (Bioorg Med Chem Lett, 2013).
Active and inactive are the calls of the source. No cut-off for these calls is given here.

Experiments:
[1] = Upregulation of mitochondrial complex-1 expression in BCAEC at 0.01 nmol/L after 48 hrs by Western blot analysis; assay type: functional; conditions: Bos taurus
[2] = Upregulation of mitofilin expression in BCAEC at EC50 after 48 hrs by Western blot analysis; assay type: functional; conditions: Bos taurus
[3] = Upregulation of porin expression in BCAEC at EC50 after 48 hrs by Western blot analysis in presence of L-NAME; assay type: functional; conditions: Bos taurus
[4] = Upregulation of mitochondrial complex-2 expression in BCAEC at EC50 after 48 hrs by Western blot analysis relative to control; assay type: functional; conditions: Bos taurus
[5] = Upregulation of TFAM expression in BCAEC at EC50 after 48 hrs by Western blot analysis; assay type: functional; conditions: Bos taurus
Nitric oxide synthase 3 = target: T1, Nitric oxide synthase 3 (Bos taurus, UniProt P29473); test: Activation of eNOS in BCAEC assessed as increase in nitric oxide level after 10 mins by fluorometric analysis
T1 sequence (P29473 whole entry): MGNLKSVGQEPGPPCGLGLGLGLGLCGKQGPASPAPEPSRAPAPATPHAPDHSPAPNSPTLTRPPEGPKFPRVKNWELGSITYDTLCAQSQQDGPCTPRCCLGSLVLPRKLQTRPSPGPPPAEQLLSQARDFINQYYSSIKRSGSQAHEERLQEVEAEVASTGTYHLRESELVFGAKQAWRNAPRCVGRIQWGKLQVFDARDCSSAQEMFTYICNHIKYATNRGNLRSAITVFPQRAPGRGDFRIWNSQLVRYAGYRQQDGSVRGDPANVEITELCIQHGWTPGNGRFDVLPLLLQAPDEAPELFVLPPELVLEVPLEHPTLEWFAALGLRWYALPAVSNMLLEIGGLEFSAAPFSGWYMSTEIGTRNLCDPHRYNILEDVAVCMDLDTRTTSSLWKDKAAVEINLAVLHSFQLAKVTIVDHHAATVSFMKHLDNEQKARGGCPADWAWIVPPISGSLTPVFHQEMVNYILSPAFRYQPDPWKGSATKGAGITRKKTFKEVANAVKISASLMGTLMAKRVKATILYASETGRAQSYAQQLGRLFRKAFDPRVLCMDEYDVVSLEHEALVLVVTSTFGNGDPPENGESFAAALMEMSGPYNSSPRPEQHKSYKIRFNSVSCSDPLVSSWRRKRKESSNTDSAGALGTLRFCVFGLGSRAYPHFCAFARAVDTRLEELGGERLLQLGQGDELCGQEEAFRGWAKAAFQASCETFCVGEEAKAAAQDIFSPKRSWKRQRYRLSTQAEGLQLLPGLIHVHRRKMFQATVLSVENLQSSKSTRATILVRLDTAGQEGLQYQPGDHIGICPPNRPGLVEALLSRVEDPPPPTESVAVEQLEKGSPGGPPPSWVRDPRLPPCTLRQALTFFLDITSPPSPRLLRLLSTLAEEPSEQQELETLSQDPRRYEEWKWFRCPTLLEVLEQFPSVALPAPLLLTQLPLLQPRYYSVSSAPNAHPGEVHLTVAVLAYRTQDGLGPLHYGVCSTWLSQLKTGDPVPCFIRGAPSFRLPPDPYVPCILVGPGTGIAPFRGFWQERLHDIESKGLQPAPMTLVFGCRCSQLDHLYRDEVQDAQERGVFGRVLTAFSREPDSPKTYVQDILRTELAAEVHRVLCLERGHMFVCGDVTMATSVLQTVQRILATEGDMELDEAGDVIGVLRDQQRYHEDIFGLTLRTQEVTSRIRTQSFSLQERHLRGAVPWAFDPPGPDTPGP
Method in brief: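 Bovine coronary artery endothelial cells, in triplicate, were exposed to a range of concentrations of each compound. Medium was collected 10 min after treatment, and NO was quantified as nitrite/nitrate with a commercial kit. Sigmoidal concentration-response curves were fitted to the triplicate means to give EC50.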

[6] = Upregulation of porin expression in BCAEC at EC50 after 48 hrs by Western blot analysis; assay type: functional; conditions: Bos taurus
[7] = target: T2, Citrate synthase, mitochondrial (Bos taurus) (UniProt Q29RK1); test: Induction of citrate synthase activity in BCAEC at EC50 after 48 hrs in presence of L-NAME
T2 sequence (whole entry): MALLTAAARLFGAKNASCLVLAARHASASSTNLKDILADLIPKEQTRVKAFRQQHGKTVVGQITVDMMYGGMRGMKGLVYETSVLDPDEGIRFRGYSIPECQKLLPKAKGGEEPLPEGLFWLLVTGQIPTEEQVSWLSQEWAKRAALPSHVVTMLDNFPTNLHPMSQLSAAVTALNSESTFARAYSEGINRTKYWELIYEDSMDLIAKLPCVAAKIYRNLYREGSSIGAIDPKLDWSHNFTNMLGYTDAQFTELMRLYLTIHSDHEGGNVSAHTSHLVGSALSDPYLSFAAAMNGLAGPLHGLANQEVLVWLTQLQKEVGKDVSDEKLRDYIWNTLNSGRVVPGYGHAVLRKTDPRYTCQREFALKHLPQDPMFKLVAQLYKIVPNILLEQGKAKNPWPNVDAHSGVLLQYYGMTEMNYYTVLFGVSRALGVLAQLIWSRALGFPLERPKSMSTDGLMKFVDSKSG

[8] = Upregulation of mitofilin expression in BCAEC at EC50 after 48 hrs by Western blot analysis in presence of L-NAME; assay type: functional; conditions: Bos taurus
[9] = Upregulation of mitochondrial complex-1 expression in BCAEC at EC50 after 48 hrs by Western blot analysis relative to control; assay type: functional; conditions: Bos taurus
[10] = Upregulation of mitochondrial complex-2 expression in BCAEC at EC50 after 48 hrs by Western blot analysis in presence of L-NAME; assay type: functional; conditions: Bos taurus
[11] = Upregulation of TFAM expression in BCAEC at EC50 after 48 hrs by Western blot analysis in presence of L-NAME; assay type: functional; conditions: Bos taurus
[12] = target: T2, Citrate synthase, mitochondrial (Bos taurus); test: Induction of citrate synthase activity in BCAEC at EC50 after 48 hrs relative to control
[13] = Upregulation of mitochondrial complex-1 expression in BCAEC at EC50 after 48 hrs by Western blot analysis in presence of L-NAME; assay type: functional; conditions: Bos taurus
[14] = Upregulation of mitochondrial complex-1 expression in BCAEC at 100 nmol/L after 48 hrs by Western blot analysis; assay type: functional; conditions: Bos taurus

EC50 (Nitric oxide synthase 3) [nM]	Activity [7]	Activity [12] [%]	Structure (SMILES)	Activity [1]	Activity [2]	Activity [3]	Activity [4] [%]	Activity [5]	Activity [6]	Activity [8]	Activity [9]	Activity [10]	Activity [11]	Activity [13]	Activity [14]
0.006	inactive	30	CC(=O)Oc1cc(OC(C)=O)c2c(c1)O[C@H](c1ccc(OC(C)=O)c(OC(C)=O)c1)[C@H](OC(C)=O)C2 [EPICATECHIN PENTAACETATE]	Active	Active	inactive	25	Active	Active	inactive	60%	inactive	inactive	inactive	
1	inactive	30	CCOc1cc([C@H]2Oc3cc(O)cc(O)c3C[C@H]2O)ccc1O			inactive			Active	inactive	inactive	inactive		inactive	
2	inactive	30	Oc1cc(O)c2c(c1)O[C@H](c1ccc(O)c(O)c1)[C@H](O)C2 [(-)-EPICATECHIN]		Active	inactive	25	Active	inactive	inactive	20%	inactive	inactive	inactive	Active
